# Source: ChEMBL document CHEMBL1949567, “Novel synthesis and biological evaluation of enigmols as therapeutic agents for treating prostate cancer” (ACS Med Chem Lett, 2011)
# Activity calls are given as the source filed them. No cut-off for these calls is given here.
# Experiments:
# [1] = tested on: PC-3; experiment: Anticancer activity against androgen insensitive human PC3 cells xenografted nude mouse model assessed as decrease in tumor growth rate administered at 15 mg/kg, ip administered once in a week on day 22 to day 29 after implantation relative to control; format: functional, organism-based; parameters: dose 15 mg/kg
# Outline: (§1)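 Nude mice bearing PC-3 xenografts (n = 15). Daily oral gavage at 10 mg/kg from Day 22 to Day 34 after implantation. Docetaxel 15 mg/kg or vehicle given i.p. on Days 22 and 29, alone or combined with gavage. Tumor growth and body weight followed. Growth analysed by mixed model for repeated measurements, weights by ANOVA.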
# [2] = Tmax in CD-1/Swiss Webster mouse at 30 mg/kg, po by LC/MS/MS analysis; format: ADME, organism-based; parameters: dose 30 mg/kg, route oral; settings: in vivo
# Outline: (§2)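 Outbred male Swiss Webster or CD-1 mice, n = 3 per time point, single oral dose of 10 or 30 mg/kg in 10% ethanol/90% olive oil given at 5 mL/kg. Blood drawn from submandibular vein or retro-orbital plexus at set time points. PK parameters calculated from mean plasma concentrations (nM).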
# [3] = Tmax in CD-1/Swiss Webster mouse at 10 mg/kg, po by LC/MS/MS analysis; format: ADME, organism-based; parameters: dose 10 mg/kg, route oral; settings: in vivo; outline: as §2
# [4] = tested on: LNCaP; experiment: Cytotoxicity against human LNCAP cells after 24 hrs by WST-1 assay; format: functional, cell-based
# Outline: (§3)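 PC-3 (androgen-independent) and LNCaP (androgen-sensitive) prostate cancer cells treated for 24 h. Cytotoxicity read by WST-1 assay. IC50 calculated from the resulting data.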
# [5] = tested on: PC-3; experiment: Cytotoxicity against human PC3 cells after 24 hrs by WST-1 assay; format: functional, cell-based; settings: PC-3, 24 h; outline: as §3
# [6] = Cmax in CD-1/Swiss Webster mouse at 10 mg/kg, po by LC/MS/MS analysis; format: ADME, organism-based; parameters: dose 10 mg/kg, route oral; settings: in vivo; outline: as §2
# [7] = Cmax in CD-1/Swiss Webster mouse at 30 mg/kg, po by LC/MS/MS analysis; format: ADME, organism-based; parameters: dose 30 mg/kg, route oral; settings: in vivo; outline: as §2
# [8] = Half life in CD-1/Swiss Webster mouse at 10 mg/kg, po by LC/MS/MS analysis; format: ADME, organism-based; parameters: dose 10 mg/kg, route oral; settings: in vivo; outline: as §2
# [9] = Half life in CD-1/Swiss Webster mouse at 30 mg/kg, po by LC/MS/MS analysis; format: ADME, organism-based; parameters: dose 30 mg/kg, route oral; settings: in vivo; outline: as §2
# [10] = AUC (0 to t) in CD-1/Swiss Webster mouse at 10 mg/kg, po by LC/MS/MS analysis; format: ADME, organism-based; parameters: dose 10 mg/kg, route oral; settings: plasma; outline: as §2
# [11] = AUC (0 to t) in CD-1/Swiss Webster mouse at 30 mg/kg, po by LC/MS/MS analysis; format: ADME, organism-based; parameters: dose 30 mg/kg, route oral; settings: plasma; outline: as §2
# [12] = AUC (0 to infinity) in CD-1/Swiss Webster mouse at 10 mg/kg, po by LC/MS/MS analysis; format: ADME, organism-based; parameters: time infinity, dose 10 mg/kg, route oral; settings: plasma; outline: as §2
# [13] = AUC (0 to infinity) in CD-1/Swiss Webster mouse at 30 mg/kg, po by LC/MS/MS analysis; format: ADME, organism-based; parameters: time infinity, dose 30 mg/kg, route oral; settings: plasma; outline: as §2
# [14] = Apparent volume of distribution during terminal phase in CD-1/Swiss Webster mouse at 10 mg/kg, po by LC/MS/MS analysis; format: ADME, organism-based; parameters: dose 10 mg/kg, route oral; settings: in vivo, read-out: Vz/F; outline: as §2
# [15] = tested on: Mus musculus; experiment: (§4) Apparent volume of distribution during terminal phase in CD-1/Swiss Webster mouse at 30 mg/kg, po by LC/MS/MS analysis; format: ADME, organism-based; parameters: dose 30 mg/kg, route oral; settings: in vivo; outline: as §2
# [16] = Apparent oral clearance in CD-1/Swiss Webster mouse at 10 mg/kg, po by LC/MS/MS analysis; format: ADME, organism-based; parameters: dose 10 mg/kg, route oral; settings: in vivo; outline: as §2
# [17] = Apparent oral clearance in CD-1/Swiss Webster mouse at 30 mg/kg, po by LC/MS/MS analysis; format: ADME, organism-based; parameters: dose 30 mg/kg, route oral; settings: in vivo; outline: as §2
# [18] = Drug uptake in rat prostate tissue at 100 mg/kg, po; format: ADME, organism-based, Prostate gland; parameters: dose 100 mg/kg, route oral; settings: in vivo, read-out: Drug uptake
# [19] = tested on: LNCaP; experiment: Anticancer activity against androgen sensitive human LNCAP cells xenografted nude mouse model assessed as reduction in tumor growth rate administered at 10 mg/kg, po once daily after day 14 of implantation measured on day 36 relative to control; format: functional, organism-based; parameters: dose 10 mg/kg
# Outline: (§5)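 Nude mice bearing palpable subcutaneous LNCaP tumors (n = 10–12 per group). Castration or sham surgery on Day 13 after implantation. Daily oral gavage of 10 mg/kg or vehicle from Day 14. Tumor growth followed over time and body weights monitored. Controls sacrificed Day 36 for tumor burden; some groups continued longer. Growth analysed by mixed model for repeated measurements, weights by ANOVA.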
# [20] = tested on: LNCaP; experiment: Anticancer activity in androgen sensitive human LNCAP cells xenografted castrated mouse model assessed as reduction in tumor growth rate administered at 10 mg/kg, po once daily from day 14 after implantation measured on day 38 relative to control; format: functional, organism-based; parameters: dose 10 mg/kg; outline: as §5
# [21] = tested on: PC-3; experiment: Anticancer activity against androgen insensitive human PC3 cells xenografted nude mouse model assessed as decrease in tumor growth rate administered at 10 mg/kg, po once daily administered from day 22 to day 34 after implantation relative to control; format: functional, organism-based; parameters: dose 10 mg/kg; outline: as §1
# [22] = tested on: PC-3; experiment: Anticancer activity against androgen insensitive human PC3 cells xenografted nude mouse model assessed as decrease in tumor growth rate administered at 10 mg/kg, po once daily administered from day 22 to day 34 after implantation coadministered with docetaxel relative to control; format: functional, organism-based; parameters: dose 10 mg/kg; outline: as §1
# [23] = tested on: PC-3; experiment: Anticancer activity against androgen insensitive human PC3 cells xenografted nude mouse model assessed as decrease in tumor growth rate administered at 10 mg/kg, po once daily administered from day 16 after implantation; format: functional, organism-based; parameters: dose 10 mg/kg
# Outline: (§6)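 Nude mice bearing established PC-3 tumors (n = 10) given 10 mg/kg daily by oral gavage from day 16 after implantation, with vehicle controls. Tumor growth and body weight measured over time. Growth rates compared by mixed model for repeated measurements, weights by ANOVA.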
# [24] = tested on: Mus musculus; experiment: Toxicity in androgen sensitive human LNCAP cells xenografted nude mouse model assessed as body weight change at 10 mg/kg, po once daily after day 14 of implantation; format: organism-based; parameters: dose 10 mg/kg, route oral; settings: in vivo; outline: as §5
# [25] = tested on: Mus musculus; experiment: Toxicity in androgen sensitive human LNCAP cells xenografted castrated mouse model assessed as body weight change at 10 mg/kg, po once daily after day 14 of implantation; format: organism-based; parameters: dose 10 mg/kg, route oral; settings: in vivo; outline: as §5
# [26] = tested on: Mus musculus; experiment: Toxicity in androgen insensitive human PC3 cells xenografted nude mouse model assessed as body weight change administered at 10 mg/kg, po once daily administered from day 22 to day 34 after implantation; format: organism-based, PC-3; parameters: dose 10 mg/kg, route oral; settings: in vivo; outline: as §1
# [27] = tested on: PC-3; experiment: Anticancer activity against androgen insensitive human PC3 cells xenografted nude mouse model assessed as decrease in tumor growth rate administered at 10 mg/kg, po once daily administered from day 16 after implantation
# [28] = tested on: Mus musculus; experiment: Toxicity in androgen insensitive human PC3 cells xenografted nude mouse model assessed as body weight change administered at 10 mg/kg, po once daily administered from day 16 after implantation; format: organism-based, PC-3; parameters: dose 10 mg/kg, route oral; settings: in vivo; outline: as §6
# [29] = as §4; format: ADME, organism-based; parameters: dose 30 mg/kg, route oral; settings: CD-1/Swiss Webster, in vivo, read-out: Vz/F; outline: as §2
Tmax [2] [h],Tmax [3] [h],Cmax [6] [nM],Cmax [7] [nM],half-life [8] [h],half-life [9] [h],AUC(0-t) [10] [µM·h],AUC(0-t) [11] [µM·h],AUC(0-inf) [12] [µM·h],AUC(0-inf) [13] [µM·h],Vd/F [14] [L/kg],CL/F [16] [mL/min/kg],CL/F [17] [mL/min/kg],Structure (SMILES),IC50 [4] [µM],IC50 [5] [µM],Activity [23],Activity [28] [%],other results
,,,,,,,,,,,,,CC(=O)O[C@@]12CO[C@@H]1C[C@H](O)[C@@]1(C)C(=O)[C@H](O)C3=C(C)[C@@H](OC(=O)[C@H](O)[C@@H](NC(=O)OC(C)(C)C)c4ccccc4)C[C@@](O)([C@@H](OC(=O)c4ccccc4)[C@H]21)C3(C)C,,,,,Activity [1]: Active
2,2,137,705,11,5,1.88,5.96,2.54,6.96,211,217,233,CCCCCCCCCCCCC[C@H](O)C[C@H](O)[C@H](C)N [ENIGMOL],9.7,10.3,Active,,Vz/F [15]: 107 L/kg; concentration [18]: 10000 nM; Activity [19]: Active; Activity [20]: Active; Activity [21]: Active; Activity [22]: Active; Activity [24]: < 6%; Activity [25]: < 6%; Activity [26]: 0.3%; Activity [27]: Active
,,,,,,,,,,,,,CCCCCCCCCCCCC[C@@H](O)C[C@@H](O)[C@H](C)N,50,49.3,,,
,,,,,,,,,,,,,CCCCCCCCCCCCC[C@@H](O)C[C@H](O)[C@H](C)N,9.7,10.2,Active,0.3,
2,4,232,1120,15,12,3.86,13.6,5.99,17.9,117,83.3,83.3,CCCCCCCCCCCCC[C@H](O)C[C@H](O)[C@H](C)NC,25,10.5,,,Vd/F [29]: 90 L/kg
,,,,,,,,,,,,,CCCCCCCCCCCCC[C@H](O)C[C@@H](O)[C@H](C)N,5,9.7,Active,0.3,
